# Data taken from ChEMBL document CHEMBL1129649, “A novel series of (phenoxyalkyl)imidazoles as potent H3-receptor histamine antagonists” (J Med Chem, 1996).
# Tests used:
# Mus musculus = assay: In vivo evaluation for effect on brain tele-methylhistamine levels in mice; assay type: functional
# Procedure, shortened: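 Male Swiss mice (18-22 g, groups of at least six) fasted 24 h, then dosed orally as salt suspended in 1% methylcellulose (doses as free base, starting at 10 mg/kg). Cerebral cortex taken 90 min later, homogenized in ice-cold 0.4 M perchloric acid; tele-methylhistamine measured by radioimmunoassay. ED50 calculated relative to maximal level produced by 10 mg/kg thioperamide.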
# Histamine H3 receptor = Histamine H3 receptor (Rattus norvegicus, UniProt Q9QYN8); assay: Rat Histamine H3 receptor antagonism determined by [K+] - evoked depolarization-induced release of [3H]histamine from rat cerebral cortex synaptosomes; assay type: functional, subcellular, Brain
# Chain of Histamine H3 receptor (Q9QYN8 whole entry): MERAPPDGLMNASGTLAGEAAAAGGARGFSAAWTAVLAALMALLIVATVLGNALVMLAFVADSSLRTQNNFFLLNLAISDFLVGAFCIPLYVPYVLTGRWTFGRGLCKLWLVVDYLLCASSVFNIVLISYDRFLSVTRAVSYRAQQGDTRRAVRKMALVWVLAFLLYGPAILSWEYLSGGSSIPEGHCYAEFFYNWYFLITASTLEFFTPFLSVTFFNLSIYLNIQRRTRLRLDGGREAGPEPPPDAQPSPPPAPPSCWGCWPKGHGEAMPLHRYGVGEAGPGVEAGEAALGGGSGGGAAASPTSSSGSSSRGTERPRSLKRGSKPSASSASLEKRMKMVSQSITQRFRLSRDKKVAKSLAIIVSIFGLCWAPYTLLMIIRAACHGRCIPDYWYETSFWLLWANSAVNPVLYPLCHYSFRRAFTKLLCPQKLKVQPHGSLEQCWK
SMILES,ED50 (Mus musculus) [mg/kg],Ki (Histamine H3 receptor) [nM]
O=[N+]([O-])c1ccc(SCCc2c[nH]cn2)nc1,2.6,
N#Cc1ccc(OCCCc2c[nH]cn2)cc1,0.54,
N#Cc1ccc(OCCc2c[nH]cn2)cc1,1.2,
Clc1ccc(OCCc2c[nH]cn2)cc1,0.78,21
CC(=O)c1ccc(OCCc2c[nH]cn2)cc1,3.2,
Brc1ccc(OCCc2c[nH]cn2)cc1,2.9,24
c1ccc2cc(OCCc3c[nH]cn3)ccc2c1,1.5,
COc1ccc(OCCc2cnc[nH]2)cc1,2.9,38
O=[N+]([O-])c1ccc(CSCc2c[nH]cn2)cc1,> 10,
O=[N+]([O-])c1ccc(SCCc2c[nH]cn2)cc1,2.7,9
O=C(c1ccccc1)c1ccc(OCCc2c[nH]cn2)cc1,2.6,54
CCCc1ccc(OCCc2c[nH]cn2)cc1,1.6,
Cc1ccc(OCCc2c[nH]cn2)cc1,2.3,
N#Cc1ccccc1OCCc1c[nH]cn1,> 10,
COC(=O)c1ccc(OCCc2c[nH]cn2)cc1,> 3,5.1
N#Cc1cccc(OCCc2c[nH]cn2)c1,2.9,39

SMILES,ED50 (Mus musculus) [mg/kg],Ki (Histamine H3 receptor) [nM]
O=[N+]([O-])c1cccc(OCCc2c[nH]cn2)c1,0.9,12
FC(F)(F)c1ccc(OCCc2cnc[nH]2)cc1,> 10,68
FC(F)(F)c1ccc(OCCCc2c[nH]cn2)cc1,0.6,
Clc1cc(Cl)cc(OCCc2c[nH]cn2)c1,> 10,> 500
c1ccc2c(OCCc3c[nH]cn3)cccc2c1,3.4,137
Fc1c(F)c(F)c(OCCc2c[nH]cn2)c(F)c1F,10,> 500
Fc1ccc(OCCCc2cnc[nH]2)cc1,4.9,11
O=C(c1ccc(OCCc2cnc[nH]2)cc1)N1CCCCC1,> 10,338
CCC(=O)c1ccc(OCCc2cnc[nH]2)cc1,0.95,3.7
CCc1ccc(OCCc2cnc[nH]2)cc1,> 10,80
O=[N+]([O-])c1ccc(OCCc2c[nH]cn2)cc1,0.66,
O=[N+]([O-])c1ccc(NCCc2c[nH]cn2)nc1,,29
CCOC(=O)c1ccc(OCCc2c[nH]cn2)cc1,> 10,6
O=[N+]([O-])c1ccc(NCCc2c[nH]cn2)cc1,10.7,
S=C(NC1CCCCC1)N1CCC(c2cnc[nH]2)CC1 [THIOPERAMIDE],1,
